SUMO1-SIM PPI – SUMO1-SIM interaction modulation | P63165 | SUMO1 binding to a labelled peptide, TR-FRET, 1 h | inhibition, % at 20 µM | 360,000 compounds, 0.33% hits | AID 602429; in the data active = inhibition above about 37%
Target sequence (P63165 whole entry, looked up): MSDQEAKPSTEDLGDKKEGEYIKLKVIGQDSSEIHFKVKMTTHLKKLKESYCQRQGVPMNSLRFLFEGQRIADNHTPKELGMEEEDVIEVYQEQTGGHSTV
LMPTP block – blocks human LMPTP phosphatase | P24666 | recombinant LMPTP-A, OMFP fluorogenic substrate, fluorescence intensity | inhibition, % at 20 µM | 360,000 compounds, 0.22% hits;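 active = compounds that cut the enzyme signal by at least half of the control window in the single-dose screen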;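 note: plate controls were DMSO wells with enzyme plus substrate for no effect and substrate without enzyme for full effect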
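material = LMPTP-A | quantity = 0.625 nM enzyme | reagent = OMFP substrate, 400 µM final | buffer or medium = Bis-Tris pH 6.0, DTT, detergent | detection = endpoint fluorescence intensity from OMFP dephosphorylation | dosing = single 20 µM dose | read-out basis = % inhibition relative to no-enzyme and uninhibited control wells | control set = no-enzyme and uninhibited controls | timing = 50 min at room temperature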
DNMT1 block – blocks human DNA methyltransferase DNMT1. P26358. DNMT1 molecular beacon, Hinp1I cleavage, fluorescence. inhibition (reported as % activation of signal), % at 10 µM. 360,000 compounds, 0.83% hits. AID 588458; in the data active = inhibition above about 50%
Scp1 inh – inhibitors of human Scp-1 phosphatase; Q9GZU7; Recombinant Scp1, phosphopeptide, malachite green phosphate absorbance; inhibition, % at 20 µM; 340,000 compounds, 0.88% hits; AID 493091;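 active = inhibition above about 50% at 20 µM, limit read from the data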;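 note: plate controls were DMSO wells with enzyme for no effect and wells lacking enzyme for full effect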
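Incubation: 45 min enzyme reaction at room temperature / System: truncated SCP-1 phosphatase (76-261aa) / Reagent: Phospho 17-mer peptide substrate / Buffer or medium: Acidic Tris acetate buffer with magnesium and detergent / Signal: absorbance at 630 nm / Doses: one concentration, 20 µM, with 1.0% DMSO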
STEP inh – blocks human striatal-enriched tyrosine phosphatase; P54829; recombinant STEP, OMFP fluorogenic substrate, fluorescence; inhibition, % at 20 µM; 360,000 compounds, 0.25% hits; AID 588621;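 active = inhibition at 20 µM, scaled per plate between control wells, above about 37%, limit read from the data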;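 note: 0% = DMSO with enzyme and substrate and 100% = substrate only without enzyme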
Target sequence (P54829 whole entry, looked up): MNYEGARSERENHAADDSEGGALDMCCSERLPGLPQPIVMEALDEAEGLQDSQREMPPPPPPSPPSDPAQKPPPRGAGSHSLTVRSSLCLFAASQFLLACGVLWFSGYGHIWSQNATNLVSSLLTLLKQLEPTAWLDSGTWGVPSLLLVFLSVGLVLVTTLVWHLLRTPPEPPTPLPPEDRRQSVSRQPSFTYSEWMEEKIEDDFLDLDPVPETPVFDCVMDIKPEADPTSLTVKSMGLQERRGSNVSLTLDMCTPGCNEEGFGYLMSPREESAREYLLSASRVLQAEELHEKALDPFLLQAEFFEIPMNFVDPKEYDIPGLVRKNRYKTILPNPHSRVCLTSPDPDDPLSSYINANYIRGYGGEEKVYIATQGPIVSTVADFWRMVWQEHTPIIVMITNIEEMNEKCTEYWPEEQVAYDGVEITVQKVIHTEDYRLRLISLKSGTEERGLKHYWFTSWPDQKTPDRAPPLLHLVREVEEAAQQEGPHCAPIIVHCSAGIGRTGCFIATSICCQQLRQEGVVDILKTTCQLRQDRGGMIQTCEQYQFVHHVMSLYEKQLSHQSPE
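Material: STEP (striatal-enriched tyrosine phosphatase) enzyme, cell-free | Medium: 50 mM Bis-Tris pH 6.0 with 2.5 mM DTT and 0.005% Tween 20 | Read-out: Percent inhibition scaled to no-enzyme and uninhibited-enzyme controls, plate-pattern corrected | Signal: Fluorescence read at 480 nm ex / 540 nm em | Times: 20 min reaction, room temperature, in the dark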
* hit, by the source's call; . = no result given; + = active, no number. Sampled rows, rich in hits. Any-hit rate of the full collection: about 1.7%.

SMILES | SUMO1-SIM PPI | LMPTP block | DNMT1 block | Scp1 inh | STEP inh
Cc1ccc(-c2nc(NCCN3CCOCC3)c3ccccc3n2)cc1 | 3 | 50* | 0 | -8 | -2
Cc1cc(/C=N/NC(N)=S)c(O)c(/C=N/NC(N)=S)c1 | -7 | 1 | 53* | 12 | -1
COc1ccc(Br)cc1C1CC(=O)N2CN(Cc3ccccc3)CSC2=C1C#N (configuration not stated) | 6 | 10 | -18 | -12 | 46*
CC(=O)NC(C)(c1ccccc1)c1nc(-c2cnc3ccccc3c2)cs1 (configuration not stated) | -18 | -2 | -9 | . | -2
O=C(O)c1cccc(-c2ccc(/C=c3/sc4nc5ccccc5n4c3=O)o2)c1 | 103* | 49 | 87* | 96* | 94*
N#Cc1c(NC(=O)/C=C/C(=O)O)sc2c1CCN(Cc1ccccc1)C2 | 10 | 47* | 37 | 68* | 2
Oc1ccc(NCc2ccccc2OCc2ccccc2F)cc1 | 59* | 16 | -42 | -6 | 10
O=c1oc2ccccc2n1CCn1c2ccccc2c2nc3ccccc3nc21 | 1 | 73* | 62* | -8 | 3
CC(CCC(=O)O)C1CCC2C3CCC4C[C@H](O)CCC4(C)C3CC(=O)C12C (some centres not stated) | -1 | -1 | 1 | -6 | 1
CC1CN(S(=O)(=O)c2cccc(C(=O)OCc3cc(=O)oc4cc(O)ccc34)c2)CC(C)O1 (configuration not stated) | 1 | 3 | 14 | 18 | -2
CNC(=O)c1ccc(NC(=O)CCNC(=O)Nc2ccccc2)cc1 | 1 | -1 | 1 | -3 | 3
Cc1noc(C)c1C(=O)Nc1ccc(C#N)cc1 | 2 | 0 | 3 | 1 | -2
COc1ccc(CNC(=O)CCCn2c(=S)[nH]c3cc4c(cc3c2=O)OCO4)cc1 | -29 | 0 | 2 | -5 | 8
O=C(Nc1nc2ccsc2c(=O)s1)c1ccco1 | 39* | 0 | 44 | 54* | 8
Oc1ccc(/C=N/NC(=S)Nc2cccnc2)c(O)c1O | 81* | 84* | 3 | 6 | 16
O=C(CCNC(=O)c1ccc([N+](=O)[O-])cc1)Nc1ccc(F)cc1 | -27 | -1 | -1 | -5 | -2
O=Nc1c(O)c2ccccc2c2ccccc12 | -37 | 4 | 58* | -8 | 3
COC(=O)c1ccc(OCC(=O)Nc2nn(-c3ccccc3)nc2C(N)=O)cc1 | 50* | -2 | -27 | 2 | -2
Cc1nc2ccc(Br)cn2c1C(=O)N/N=C\c1ccccc1Cl | 0 | -1 | 17 | -5 | 3
Cc1ccc(-n2c(C)cc(C(=O)OCC(=O)N3CCOCC3)c2C)cc1 | -6 | -2 | -6 | -12 | 0
CC1(C(=O)NS(=O)(=O)c2cccc(OC(F)F)c2)CCN1C(=O)c1ccccc1CCc1ccccc1 (configuration not stated) | 5 | -1 | -2 | . | 0
CC(Sc1nnc2ccccn12)C(=O)Nc1ccc2c(c1)OCCO2 (configuration not stated) | 104* | 0 | -2 | 1 | -1
O=C(O)c1c[nH]c2ccc(S(=O)(=O)N3CCN(c4ccc(F)cc4)CC3)cc2c1=O | 4 | 59* | 9 | 17 | 76*
Cc1ccc2nc(NC(=O)c3ccco3)sc2c1 | 1 | 0 | -1 | -7 | -5
CC1(C(=O)NS(=O)(=O)Cc2ccccc2)CCN1C(=O)c1ccc(C2CCCCC2)cc1 (configuration not stated) | 2 | -2 | 1 | . | 0
SMILES | SUMO1-SIM PPI | LMPTP block | DNMT1 block | Scp1 inh | STEP inh
CC(=O)Nc1ccc2nc3c(=O)n(C)c(=O)n(C)c3nc2c1 | 9 | 1 | -1 | 84* | 2
CC(C)NC(=O)C1(C)CCN1C(=O)c1c(F)cccc1F (configuration not stated) | 0 | -1 | 0 | . | 0
CC(Nc1nc(N2CCNCC2)nc2ccccc12)c1ccccc1 (configuration not stated) | 0 | 85* | -12 | 5 | 7
O=C1C=C(NCCc2cc(Br)c(O)c(Br)c2)C(=O)c2ncccc21 | 41* | 21 | 92* | 34 | 46*
CCc1ccc(S(=O)(=O)/N=C2/C=C(Sc3ncn[nH]3)C(=O)c3ccccc32)cc1 | 94* | 9 | 73* | 5 | 18
COc1cccc(Nc2c([N+](=O)[O-])cncc2[N+](=O)[O-])c1 | -45 | -2 | 2 | 0 | 0
COC(=O)c1cccc(Nc2nc(-c3ccncc3)nc3ccccc23)c1 | 61* | 6 | -6 | -2 | 13
COP(=O)(OC)C(=NNS(=O)(=O)c1ccc(C)cc1)c1ccccc1 | 1 | -1 | 3 | . | -5
O=C1C(Nc2ccc(O)cc2)=C/C(=N/S(=O)(=O)c2cccs2)c2ccccc21 | 52* | 10 | 67* | -8 | 2
COc1nc(Nc2nc3ccccc3c(=O)[nH]2)nc2ccc(C)cc12 | 47* | 5 | 48 | -9 | 3
O=C(CN1C(=O)/C(=C/c2ccccc2F)SC1=S)NC1C=CS(=O)(=O)C1 (configuration not stated) | -1 | 27 | 54* | 17 | 14
CCOc1ccc(NC(=O)CS(=O)CC(=O)N(CC(=O)NC(C)(C)C)C2CCCC2)cc1 (configuration not stated) | -1 | -1 | 2 | -3 | 1
Cc1cc(C=C2C(=O)c3ccccc3C2=O)c(C)n1C | 52* | 3 | -11 | -5 | -1
O=S(=O)(O)c1cccc2c(N=Nc3ccc(O)c4ncccc34)cccc12 | 28 | 51* | 50 | 95* | 51*
Cc1cc2cc(CNS(=O)(=O)c3ccccc3)ccc2n1C | -26 | 32 | 26 | -6 | 1
Cc1cc(C)c(S(=O)(=O)/N=C2\C=C(NS(=O)(=O)c3ccccc3)C(=O)c3ccccc32)c(C)c1 | -4 | 2 | -28 | -10 | 2
O=C(COC(=O)C1CCC(=O)N1)Nc1ccc(Cl)cc1Cl (configuration not stated) | -2 | -1 | 0 | -7 | -2
CCOC(=O)c1ccc(NC2=CC(=O)C(=O)c3ccccc32)cc1 | 41* | 10 | 56* | 25 | 28
CC(=O)OCC1=C(C(=O)O)N2C(=O)[C@@H](NC(=O)CSc3ccncc3)[C@H]2SC1 | 15 | 2 | 45 | 77* | 4
COc1ccc(C=C2C(=O)OC(C)(C)OC2=O)cc1OC | -2 | -2 | 0 | -4 | 0
CC(C)CN1C(=O)c2ccc(C(=O)Nc3ccc(OCC(=O)O)cc3)cc2C1=O | -27 | -1 | 4 | -5 | -2
CCn1c(=NC(=O)c2ccc(S(=O)(=O)N3CCOCC3)cc2)sc2cccc(OC)c21 | 43* | 2 | -7 | -13 | -3
COc1cccc(CN(C)C(=O)CCNC(=O)c2ccco2)c1 | -5 | -1 | 6 | -7 | -2
COC(=O)c1cccc(Nc2nc(-c3cccnc3)nc3ccccc23)c1 | 46* | -21 | -9 | 1 | 1

Bioassay records (PubChem)
